Residues, ends and D or L forms follow the SMILES beside them. *: point of attachment. Tos = Cc1ccc(S(=O)(=O)*)cc1; Ms = CS(=O)(=O)*
Assays:
[1] = molecular target: T1, Calpain-2 catalytic subunit (Homo sapiens, UniProt P17655); test: Inhibition of CAPN2 using BODIPY-labeled casein substrate by fluorometric analysis
T1 sequence (P17655 whole entry): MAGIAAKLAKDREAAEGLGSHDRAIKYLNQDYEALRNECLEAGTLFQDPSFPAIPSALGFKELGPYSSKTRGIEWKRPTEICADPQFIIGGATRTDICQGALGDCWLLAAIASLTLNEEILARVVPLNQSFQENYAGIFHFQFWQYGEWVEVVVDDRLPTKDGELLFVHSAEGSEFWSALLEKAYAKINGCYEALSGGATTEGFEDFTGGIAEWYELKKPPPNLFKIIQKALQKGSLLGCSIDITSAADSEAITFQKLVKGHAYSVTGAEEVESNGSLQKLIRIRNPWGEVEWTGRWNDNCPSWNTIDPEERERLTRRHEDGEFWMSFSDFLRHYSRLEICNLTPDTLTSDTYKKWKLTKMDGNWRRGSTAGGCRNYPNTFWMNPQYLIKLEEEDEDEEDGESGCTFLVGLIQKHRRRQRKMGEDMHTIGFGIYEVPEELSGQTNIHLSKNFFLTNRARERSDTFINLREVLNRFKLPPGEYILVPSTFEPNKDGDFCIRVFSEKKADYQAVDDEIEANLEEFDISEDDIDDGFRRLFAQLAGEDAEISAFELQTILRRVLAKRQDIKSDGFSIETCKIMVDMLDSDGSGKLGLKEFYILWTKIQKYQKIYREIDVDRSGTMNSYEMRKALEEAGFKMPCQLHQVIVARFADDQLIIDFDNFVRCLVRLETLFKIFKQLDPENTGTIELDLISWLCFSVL
In short: (§1)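 Quenched fluorogenic substrate: casein labelled with BODIPY (4,4-difluoro-5,7-dimethyl-4-bora-3a,4a-diaza-s-indacene-3-propionic acid). Proteolysis relieves the quenching, and the resulting rise in fluorescence is the read-out. IC50 was determined with an established protocol at the Lincoln University laboratory.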

[2] = molecular target: T2, Calpain-1 catalytic subunit (Rattus norvegicus, UniProt P97571); test: Inhibition of rat CAPN1 using BODIPY-labeled casein substrate by fluorometric analysis
T2 sequence (P97571 whole entry): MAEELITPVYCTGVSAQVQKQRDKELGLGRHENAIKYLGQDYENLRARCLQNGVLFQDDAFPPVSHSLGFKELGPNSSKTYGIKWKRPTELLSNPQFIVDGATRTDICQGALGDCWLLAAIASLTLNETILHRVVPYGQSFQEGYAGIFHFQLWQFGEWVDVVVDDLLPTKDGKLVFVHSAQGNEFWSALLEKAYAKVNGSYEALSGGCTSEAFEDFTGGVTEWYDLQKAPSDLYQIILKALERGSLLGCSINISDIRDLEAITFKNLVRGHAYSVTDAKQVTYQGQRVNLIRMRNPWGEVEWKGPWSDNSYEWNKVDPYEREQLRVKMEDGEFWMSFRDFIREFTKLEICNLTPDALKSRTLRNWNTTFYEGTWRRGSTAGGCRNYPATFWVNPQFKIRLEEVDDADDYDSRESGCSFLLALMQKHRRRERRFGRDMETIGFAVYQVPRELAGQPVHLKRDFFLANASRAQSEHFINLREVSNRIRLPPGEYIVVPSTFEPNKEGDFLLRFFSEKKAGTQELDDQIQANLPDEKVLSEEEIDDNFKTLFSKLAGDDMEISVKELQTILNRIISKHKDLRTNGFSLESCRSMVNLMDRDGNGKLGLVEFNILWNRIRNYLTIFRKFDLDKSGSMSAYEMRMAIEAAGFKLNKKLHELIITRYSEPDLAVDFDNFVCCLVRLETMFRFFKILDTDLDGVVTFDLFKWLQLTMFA

[3] = Inhibition of ovine CAPN2 using BODIPY-labeled casein substrate by fluorometric analysis; parameters: species or system Ovis aries; in short: as §1
[4] = Inhibition of ovine CAPN1 using BODIPY-labeled casein substrate by fluorometric analysis; parameters: species or system Ovis aries; in short: as §1

SMILES | IC50 [2] | IC50 [3] | IC50 [4] | also measured
CC(C)C[C@@H]1NC(=O)[C@@H](NC(=O)OCc2ccccc2)Cc2ccc(cc2)OCCC[C@@H](C=O)NC1=O |  |  |  | IC50 [1]: 850 nM
CC(C)C[C@@H]1NC(=O)[C@@H](NC(=O)OCc2ccccc2)Cc2ccc(cc2)OCCC[C@@H](CO)NC1=O |  |  |  | IC50 [1]: 31000 nM
CC(C)[C@@H]1NC(=O)[C@@H](NC(=O)OCc2ccccc2)Cc2ccc(cc2)OCCCC[C@@H](C=O)NC1=O |  |  |  | IC50 [1]: 85 nM
CC(C)C[C@@H]1NC(=O)[C@@H](NC(=O)OCc2ccccc2)Cc2ccc(cc2)OCCCCSC[C@@H](C=O)NC1=O |  |  |  | IC50 [1]: 1010 nM
CC(C)C[C@@H]1NC(=O)[C@@H](NC(=O)OCc2ccccc2)Cc2ccc(cc2)OCCCCSC[C@@H](CO)NC1=O |  |  |  | IC50 [1]: 28000 nM
CC(C)[C@H](NS(=O)(=O)c1ccc(F)cc1)C(=O)N[C@H](C=O)Cc1ccccc1 | 27 nM |  |  | 
CC(C)C[C@@H](C=O)NC(=O)[C@@H](NS(=O)(=O)c1ccc(F)cc1)C(C)C |  | 80 nM | 130 nM | 
CC(C)C[C@@H](C=O)NC(=O)[C@@H](NC(=O)c1ccco1)C(C)C |  | 135 nM | 790 nM | 
CC(C)C[C@@H](C=O)NC(=O)[C@@H](NC(=O)c1cccs1)C(C)C |  | 100 nM | 680 nM | 
COC(=O)c1ccc(C(=O)N[C@H](C(=O)N[C@H](C=O)CC(C)C)C(C)C)[nH]1 |  | 140 nM | 290 nM | 
CC(C)C[C@@H](C=O)NC(=O)[C@@H](NC(=O)c1cc(C=O)c[nH]1)C(C)C |  | 100 nM | 530 nM | 
CC(C)C[C@@H](C=O)NC(=O)[C@@H](NC(=O)c1ccc(C=O)n1C)C(C)C |  | 150 nM | 150 nM | 
Cc1ccc(S(=O)(=O)N[C@H](C(=O)N[C@H](C=O)CC(C)C)C(C)C)cc1 (Tos-Val-Leu-aldehyde) | 28 nM |  |  | 
Cc1ccc(S(=O)(=O)N[C@H](C(=O)N[C@H](C=O)Cc2ccccc2)C(C)C)cc1 (Tos-Val-Phe-aldehyde) | 18 nM |  |  | 

The next lines start with results.

IC50 [2] | IC50 [3] | IC50 [4] | SMILES | also measured
10 nM |  |  | CC(C)C[C@@H](C=O)NC(=O)[C@@H](NS(=O)(=O)c1ccc2ccccc2c1)C(C)C | 
14 nM |  |  | CC(C)[C@H](NS(=O)(=O)c1ccc2ccccc2c1)C(=O)N[C@H](C=O)Cc1ccccc1 | 
23 nM |  |  | CC(C)[C@H](NS(=O)(=O)c1ccc(F)cc1)C(=O)N[C@H](C=O)Cc1c[nH]c2ccccc12 | 
630 nM |  |  | CC(C)[C@H](NS(=O)(=O)c1ccc(F)cc1)C(=O)N[C@@H](C)C=O | 
31 nM |  |  | CC(C)C[C@@H](C=O)NC(=O)[C@@H](NS(=O)(=O)c1ccc(Cl)cc1)C(C)C | 
14 nM |  |  | CC(C)[C@H](NS(=O)(=O)c1ccc(Cl)cc1)C(=O)N[C@H](C=O)Cc1ccccc1 | 
13 nM |  |  | CC(C)[C@H](NS(=O)(=O)c1ccc(Cl)cc1)C(=O)N[C@H](C=O)Cc1c[nH]c2ccccc12 | 
130 nM |  |  | CCC[C@H](NS(=O)(=O)c1ccc(F)cc1)C(=O)N[C@H](C=O)CC(C)C | 
260 nM |  |  | CCCC[C@H](NS(=O)(=O)c1ccc(F)cc1)C(=O)N[C@H](C=O)CC(C)C | 
21000 nM |  |  | CC(C)C[C@@H](C=O)NC(=O)[C@H](C(C)C)N(C)S(=O)(=O)c1ccc(F)cc1 | 
 | 315 nM | 650 nM | CC(C)C[C@@H](C=O)NC(=O)[C@@H](NC(=O)c1ccc[nH]1)C(C)C | 
 | 100 nM | 960 nM | CC(C)C[C@@H](C=O)NC(=O)[C@@H](NC(=O)c1ccc(C=O)o1)C(C)C | 
 | 85 nM | 440 nM | CC(C)C[C@@H](C=O)NC(=O)[C@@H](NC(=O)c1ccc(C=O)s1)C(C)C | 
 | 110 nM | 340 nM | Cc1ccc(C(=O)N[C@H](C(=O)N[C@H](C=O)CC(C)C)C(C)C)[nH]1 | 
 | 25 nM | 290 nM | CC(C)C[C@@H](C=O)NC(=O)[C@@H](NC(=O)c1ccc(C=O)[nH]1)C(C)C | 
830 nM |  |  | CC(C)C[C@@H](C=O)NC(=O)[C@@H](NS(C)(=O)=O)C(C)C (Ms-Val-Leu-aldehyde) | 
